TAAR1 antagonist – human TAAR1 antagonists, primary screen, Fluo-8 calcium fluorescence, CHO RD-HGA16 cells; antagonist; 1.5% of 360,000 active; inhibition, % at 3 µM; Trace amine-associated receptor 1 (Homo sapiens), Q96RJ0;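 active = inhibition above a per-plate cutoff, the mean inhibition of test compounds on that plate plus 3 SD, cut at about 49% in these data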
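Assay system: RD-HGA16 CHO cells with stable hTAAR1 and Gα16 / Reagent: EC80 β-phenethylamine stimulus / Doses: 3 µM, single point / Timing: dye loading 75 min at 37 °C, then 30 min room temperature / Measured by: Fluo-8 intracellular calcium dye fluorescence, real-time kinetic reads / Controls: vehicle wells and EC80 agonist wells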
ANO1 activ – TMEM16A chloride channel activators or potentiators, primary screen, cell-based, HTS. 0.3% of 340,000 active. Anoctamin-1 (Mus musculus), Q8BHY3. AID 623877, 2012. HEK293 TMEM16A/YFP-H148Q/I152L, iodide quench fluorescence; active compounds read low. B-score at 10 µM;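 active = fluorescence-ratio B-score plate-corrected deviation score at least 3 library SD below zero, with starting fluorescence score within 5 deviations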;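 also: channel opened by trigger with iodide after compound preincubation; score built on the fluorescence ratio of max minus min over baseline; more negative score means more quench and so TMEM16A activation or potentiation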
Target sequence (Q8BHY3 whole entry, looked up): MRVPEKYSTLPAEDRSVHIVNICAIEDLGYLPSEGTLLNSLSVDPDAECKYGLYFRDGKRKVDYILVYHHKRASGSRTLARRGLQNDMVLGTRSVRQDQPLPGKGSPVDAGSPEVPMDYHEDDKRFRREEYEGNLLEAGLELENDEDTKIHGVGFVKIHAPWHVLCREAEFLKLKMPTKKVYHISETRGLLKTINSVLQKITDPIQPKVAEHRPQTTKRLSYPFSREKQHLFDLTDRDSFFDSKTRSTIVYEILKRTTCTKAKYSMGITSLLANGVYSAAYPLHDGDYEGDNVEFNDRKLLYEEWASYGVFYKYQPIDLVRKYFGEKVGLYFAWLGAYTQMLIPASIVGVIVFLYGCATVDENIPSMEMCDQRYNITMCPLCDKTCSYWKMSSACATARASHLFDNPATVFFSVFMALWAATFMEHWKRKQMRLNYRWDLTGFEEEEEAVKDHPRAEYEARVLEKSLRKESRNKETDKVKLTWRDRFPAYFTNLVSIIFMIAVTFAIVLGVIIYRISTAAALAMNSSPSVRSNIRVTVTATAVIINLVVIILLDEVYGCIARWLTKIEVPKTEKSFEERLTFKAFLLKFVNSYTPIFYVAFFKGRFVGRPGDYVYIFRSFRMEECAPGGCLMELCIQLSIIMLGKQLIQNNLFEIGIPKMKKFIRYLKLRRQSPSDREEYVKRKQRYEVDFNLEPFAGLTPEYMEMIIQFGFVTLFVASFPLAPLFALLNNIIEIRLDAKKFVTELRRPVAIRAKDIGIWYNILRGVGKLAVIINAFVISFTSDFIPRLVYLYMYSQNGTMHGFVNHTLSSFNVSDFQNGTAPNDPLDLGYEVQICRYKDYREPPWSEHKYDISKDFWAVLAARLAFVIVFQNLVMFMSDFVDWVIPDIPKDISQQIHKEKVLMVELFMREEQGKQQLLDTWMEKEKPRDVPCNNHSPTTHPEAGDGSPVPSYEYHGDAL
ANO1 block – TMEM16A chloride channel inhibitors, primary screen, cell-based, HTS; Anoctamin-1 (Mus musculus), Q8BHY3; HEK293 TMEM16A/YFP iodide influx fluorescence, ionomycin; normalized B-score (activity score, 25-100; higher = stronger inhibition) at 10 µM; 1.2% of 310,000 active;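 active = ratio plate-corrected score three or more library SD toward inhibition, starting fluorescence score within five deviations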;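 also: score derived from kinetic fluorescence span divided by baseline fluorescence per well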
CRFBP-R2 agonist – agonists of CRF-BP/CRF-R2 complex, primary screen, cell-based, HEK293, calcium dye fluorescence, uHTS | calcium dye fluorescence (FLIPR); percent of saturating CRF peptide response | AID 588473, 2011 | 0.46% of 350,000 active | activation, % at 13.2 µM;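 active = activation of at least 50%, plus an integration ratio under a set limit after plate pattern correction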
CRFBP-R2 block – antagonists of CRF-BP/CRF-R2 complex, primary screen, cell-based, HEK293, calcium dye fluorescence, uHTS; CRF-induced calcium fluorescence; inhibition, % at 11.8 µM; 0.59% of 350,000 active; AID 588475, 2011;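 active = inhibition of the ligand-induced calcium signal above about 50% at the single tested concentration, limit read from the data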
TAAR1 ag – human TAAR1 agonists, primary screen, Fluo-8 calcium fluorescence, CHO RD-HGA16 cells. activation, % at 3 µM. Trace amine-associated receptor 1 (Homo sapiens), Q96RJ0. vehicle wells 0%, saturating PEA agonist 100%. 0.99% of 360,000 active;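 active = activation above the mean activation of all test compounds in the run plus 3 SD, cut at about 38% in these data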
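Assay system: CHO-derived RD-HGA16 cells with stable Gα16 and human TAAR1; timing: 17-24 h seeding, 75 min 37 °C dye, 30 min RT; read-out: % activation from peak over basal fluorescence ratio, DMSO-to-PEA scaled; measured by: kinetic Fluo-8 calcium fluorescence; benchmarks: low control DMSO, high control PEA (EC100); doses: 3 µM single concentration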
Hits are given with their value; i = inactive; nt = not tested or not shown; ! = not confirmed by another sample. Rows were chosen to be rich in hits. Some 3.9% of all compounds tested hit in one or more screens of this group.

SMILES | TAAR1 antagonist | ANO1 activ | ANO1 block | CRFBP-R2 agonist | CRFBP-R2 block | TAAR1 ag
O=S(=O)(c1cccc(Cl)c1)N1CCN(S(=O)(=O)c2ccc3c(c2)OCCO3)CC1 | i | i | nt | i | i | i
Cc1ccccc1CS(=O)(=O)c1nnc([C@H](Cc2ccccc2)NC(=O)OC(C)(C)C)o1 | i | -5.2 | i | i | i | i
O=C(NCc1ccc2c(c1)OCO2)C1CC(=O)N(CCc2ccc(Cl)cc2)C1 (stereo not given) | i | i | i | i | i | i
O=[N+]([O-])c1cc(S(=O)(=O)N2CCCCCC2)ccc1F | i | -6.6 | i | i | i | i
CCOC(=O)C1=C[C@@H](C(C)(C)C)N(S(=O)(=O)c2ccc(C)cc2)[C@H]1c1cccc2ccccc12 | i | nt | nt | nt | nt | i
CCOC(=O)C1CCCN(C2CC(=O)N(c3cccc(C(F)(F)F)c3)C2=O)C1 (stereo not given) | i | i | i | i | i | 43.1
CSc1cccc(NS(=O)(=O)c2ccc3c(c2)CCN3C(C)=O)c1 | i | i | 25 | i | i | i
CCOC(=O)c1ccc(/C=C2/C=C(c3ccccc3)N(c3ccc(Cl)c(C(=O)O)c3)C2=O)cc1 | i | i | i | 95.5 | i | i
O=C(Nc1ccccc1N1CCN(C(=O)c2ccc(Cl)cc2)CC1)c1cccc([N+](=O)[O-])c1 | 51.3 | i | i | i | i | i
COc1ccc(NC(=O)Nc2ccc(O)c3ccccc23)cc1 | i | i | i | i | 50 | i
Fc1cccc(Cl)c1-c1nnc2ccc(C(F)(F)F)cn12 | i | i | i | 50 | i | i
CCOC(=O)Cc1csc(NC(=O)Cc2ccc([N+](=O)[O-])cc2)n1 | i | i | i | i | i | i
COC(=O)[C@]1(CC(C)C)N[C@H](c2ccc(-c3cccc(Cl)c3)cc2)[C@@H]2C(=O)N(C)C(=O)[C@@H]21 | i | -8.6 | i | i | i | i
CCS(=O)(=O)C1=NN2C(=N)/C(=C\c3ccc(OCCOc4cccc(OC)c4)c(OC)c3)C(=O)N=C2S1 | i | i | i | i | 53.1 | i
Cc1ccccc1CNC(=O)CCNS(=O)(=O)c1ccc(OC(F)(F)F)cc1 | i | i | nt | i | i | i
COc1nnc(-c2ccc(N3CCOCC3)c(NC(=O)C3CCCCC3)c2)c2ccccc12 | i | i | i | i | i | i
CCN(CC(=O)Nc1c(F)cccc1F)C(=O)CSc1ccc(F)cc1 | i | i | i | i | i | i
COc1ccc(Cn2c(-c3ccco3)nc3c(c(=O)c4ccccc4n3C)c2=O)cc1 | i | i | i | i | 72 | i
CN(C)c1ccc(C=C2SC(=S)N(Cc3ccco3)C2=O)cc1 | 53.4 | nt | nt | 169.0 | i | 43.8
CCN(CC)c1ccc2c(c1)oc(=O)c1c(Cl)cc(=O)oc12 | nt | i | i | 222.9 | i | nt
CSc1nnc(SCC#N)s1 | i | i | i | i | i | i
O=C(COC(=O)c1cc(=O)[nH]c2ccccc12)NCc1cccs1 | i | i | i | i | i | i
COCc1cc(=O)n2[nH]cc(-c3ccccc3)c2n1 | i | i | i | i | i | i
COc1ccc(C(=O)c2sc3nc(-c4ccccc4)ccc3c2N)cc1 | nt | i | i | 83 | i | nt
Cc1ccc(C)c(N=Nc2ccc(O)c3ncccc23)c1 | i | i | i | i | i | i
SMILES | TAAR1 antagonist | ANO1 activ | ANO1 block | CRFBP-R2 agonist | CRFBP-R2 block | TAAR1 ag
Cc1noc(C)c1S(=O)(=O)N1CCC(C(=O)N2CCN(c3ccc(Cl)cc3)CC2)CC1 | i | i | i | i | 57.8 | i
C[C@H](NC(=O)C1(c2ccccc2)CCN(C(=O)[C@H]2CSCN2C(=O)OC(C)(C)C)CC1)C(=O)O | i | -5.13 | i | i | i | i
O=C(COC(=O)C1(c2ccc(Cl)cc2)CCCC1)Nc1ncc(C(F)(F)F)cc1Cl | i | i | 100 | i | i | i
Clc1ccc(CN2CCN(c3ncnc4scc(-c5cccs5)c34)CC2)cc1 | i | i | 25 | i | i | i
O=C(NCc1cccs1)c1ccc(CS(=O)Cc2cccc(Cl)c2)o1 (stereo not given) | i | i | i | i | 57.5 | i
CC(=O)N1CC(C)Sc2ccc(S(=O)(=O)NCc3ccc(Cl)cc3)cc21 (stereo not given) | i | i | i | i | i | i
Cc1nc2sccn2c1-c1csc(NCc2ccccc2)n1 | i | i | 25 | i | i | i
Cc1ccccc1COc1ccc(/C(O)=C2/C(=O)C(=O)N(CCCn3ccnc3)C2c2ccco2)cc1 (stereo not given) | i | i | i | i | 54 | i
CN1CCC/C1=C/C=C1\SC(=S)NC1=O | i | i | i | 149 | i | i
CC(C)(C)NC(=O)C(c1ccccn1)N(C(=O)C1CSC(=O)C1)c1cccc(F)c1 (stereo not given) | i | i | i | i | 70 | i
CCOC(=O)C1CCCN(C2CC(=O)N(c3ccc(N4C(=O)CC(N5CCCC(C(=O)OCC)C5)C4=O)cc3)C2=O)C1 (stereo not given) | i | i | i | i | i | i
Cc1cc(C)cc(Nc2c(F)c(F)c(F)c(F)c2C(=O)O)c1 | i | i | i | i | 52 | i
CCOc1cc(C(=S)N2CCCCC2)ccc1OS(=O)(=O)c1ccc(Br)cc1 | i | i | i | i | i | i
CC(C)=CCCC(C)c1cc(C(=O)NCCc2ccc(O)cc2)c(N)s1 (stereo not given) | i | nt | nt | nt | nt | 40
N#C/C(=C(/O)CSc1ccccn1)c1nc2ccccc2s1 | i | i | i | i | i | i
CCC(=O)c1ccc(OCC(=O)NCCCN2CCOCC2)cc1 | i | i | nt | i | 52 | i
CC(O)(c1cccc(F)c1)c1nc(-c2ccc(S(C)(=O)=O)cc2)cs1 (stereo not given) | i | nt | nt | nt | nt | i
CCCc1cc(=O)[nH]c(SCC(=O)N(CCC#N)c2ccc3c(c2)OCCO3)n1 | i | i | nt | i | 98 | i
CCOC(=O)C(C)On1c(-c2ccc(Cl)cc2)nc2ccc([N+](=O)[O-])cc21 (stereo not given) | i | i | 100 | i | i | i
COC(=O)c1ccc2c(c1)C(=O)/C(=C/c1ccc(O)cc1)O2 | i | i | i | 76.7 | i | i
NS(=O)(=O)c1ccc(CCNC(=O)c2ccc(C#CC3(O)CCCCC3)cc2)cc1 | 68 | i | i | i | i | i
CCN(CC)CCCNc1ccc(-c2nnc(-c3ccc(OCC(C)C)cc3)o2)cn1 | i | -5.64 | i | i | i | i
CCCc1cc(C(=O)Nc2cc(OC)ccc2OC)cs1 | i | i | i | i | i | i
COc1ccc(N/C(N)=N/c2nc(C)cc(C)n2)cc1 | 55 | nt | nt | 70 | i | i
O=c1[nH]c2cc3c(cc2cc1C(c1nnnn1C1CCCC1)N1CCCc2ccccc21)OCCO3 (stereo not given) | i | i | nt | 57 | i | i
N#CC1=C(N)Oc2cc(O)ccc2C1c1ccccc1 (stereo not given) | i | i | i | i | i | i
